This passage reports inhibition and IC50 results from ChEMBL document CHEMBL3102692 (Bioorg Med Chem Lett, 2014).

Structures are written as SMILES. pIC50: −log10 of the molar value. The source made the active and inactive calls. No cut-off for these calls is given here.

Assay [1] deals with T1, Beta-secretase 1 (Homo sapiens, UniProt P56817). Put plainly: Inhibition of recombinant BACE1 (unknown origin) at 0.67 mM.
For assay [2], the target named is T1, Beta-secretase 1. The assay is described as follows: Inhibition of recombinant BACE1 (unknown origin) at 1.3 mM. In outline:
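Recombinant BACE1 was incubated with a synthetic dodecapeptide substrate carrying the Swedish-type BACE1 cleavage sequence, in 40 mM AcONa buffer (pH 4.0) with 10% glycerol, 10 mM DTT and 4 M NaCl. The reaction mixture was analysed by reversed-phase C18 HPLC using a 10–40% MeCN gradient over 30 min in aq 0.1% TFA. Inhibition was read from the decrease of the substrate.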

For assay [3], the target named is T1, Beta-secretase 1. Put plainly: Non-competitive inhibition of recombinant BACE1 (unknown origin) by Lineweaver-Burk plot analysis.
For assay [4], the target named is T1, Beta-secretase 1. Put plainly: Inhibition of recombinant BACE1 (unknown origin).

T1 sequence (P56817 whole entry): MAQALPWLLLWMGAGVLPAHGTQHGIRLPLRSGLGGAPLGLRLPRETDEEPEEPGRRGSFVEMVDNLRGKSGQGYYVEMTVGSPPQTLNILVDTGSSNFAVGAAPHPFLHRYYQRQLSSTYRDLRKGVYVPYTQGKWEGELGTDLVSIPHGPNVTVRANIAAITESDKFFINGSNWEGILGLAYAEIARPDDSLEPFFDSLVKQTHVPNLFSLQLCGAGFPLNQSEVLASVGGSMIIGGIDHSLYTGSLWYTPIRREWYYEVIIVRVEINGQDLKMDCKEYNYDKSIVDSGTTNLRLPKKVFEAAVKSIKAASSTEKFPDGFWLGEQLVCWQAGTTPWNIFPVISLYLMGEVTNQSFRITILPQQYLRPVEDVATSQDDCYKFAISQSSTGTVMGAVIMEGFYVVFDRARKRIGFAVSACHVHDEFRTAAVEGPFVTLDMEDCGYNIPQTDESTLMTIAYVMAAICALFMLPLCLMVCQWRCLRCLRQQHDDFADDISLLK

For orientation: inhibition means the change of the read-out against control, counted positive when it falls. Consider `O=C(/C=C(O)/C=C/c1ccccc1)/C=C/c1ccccc1`, for which the inhibition at Beta-secretase 1 [1] was found to be 1%.

As for `COCCOCOc1ccc(CCC(=O)CC(O)CCc2ccc(OCOCCOC)c(OC)c2)cc1OC` (stereo unspecified), the inhibition on Beta-secretase 1 [2] is 15%.

The term pIC50 denotes the negative decadic logarithm of the IC50, by convention in mol/L. `O=C(/C=C(O)/C=C/c1ccccc1O)/C=C/c1ccc(O)c(O)c1`: on Beta-secretase 1 [3], the inhibition entry was “Active”. The pIC50 at Beta-secretase 1 [4] is 3.60. Moreover, on Beta-secretase 1 [1], the inhibition was 100%.

As to `COc1ccc(CCCC(C(=O)CCc2ccc(OC)c(OC)c2)C(C)C)cc1OC` (stereo unspecified), at Beta-secretase 1 [1], the inhibition turned out to be 5%.

For the compound `COCCOCOc1ccc(CCC(=O)/C=C(\O)CCc2ccc(OCOCCOC)c(OC)c2)cc1OC`, at Beta-secretase 1 [2], the inhibition was determined as 17%.

For `O=C(/C=C(O)/C=C/c1cccnc1)/C=C/c1ccc(O)c(O)c1`, at Beta-secretase 1 [1], the inhibition was 21%.

As for `O=C(/C=C(O)/C=C/c1ccc(O)c(O)c1)/C=C/c1ccc(O)c(O)c1`, the pIC50 on Beta-secretase 1 [4] was 2.66. At Beta-secretase 1 [1], the inhibition was 25%.

Consider `N#Cc1cccc(/C=C/C(O)=C/C(=O)/C=C/c2ccc(O)c(O)c2)c1`, for which the inhibition at Beta-secretase 1 [1] turned out to be 21%.

Take `COCCOCOC(=C\C(=O)/C=C/c1ccc(OCOCCOC)c(OC)c1)/C=C/c1ccc(OCOCCOC)c(OC)c1`: the inhibition at Beta-secretase 1 [2] came out at 36%.

In the case of `COc1ccc(CCC(O)C(C(C)C)C(O)CCc2ccc(OC)c(OC)c2)cc1OC` (stereo unspecified), the inhibition on Beta-secretase 1 [1] is 9%.

Take `O=C(/C=C(O)/C=C/c1cccc([N+](=O)[O-])c1)/C=C/c1ccc(O)c(O)c1`: the pIC50 on Beta-secretase 1 [4] was 2.74. Besides, at Beta-secretase 1 [1], the inhibition was found to be 18%.

As for `COCCOCOc1ccc(/C=C/C(=O)/C=C(O)/C=C/c2ccc(OCOCCOC)c(OC)c2)cc1OC`, the inhibition at Beta-secretase 1 [2] was found to be 19%.

Consider `COc1ccc(CCC(=O)C(C(C)C)C(O)CCc2ccc(OC)c(OC)c2)cc1OC` (stereo unspecified), for which the inhibition at Beta-secretase 1 [1] worked out at 1%.

Consider `COc1cc(CCC(=O)/C=C(\O)CCc2ccc(O)c(OC)c2)ccc1O`, for which, at Beta-secretase 1 [2], the inhibition was found to be 7%.

For `COc1cc(/C=C/C(O)=C/C(=O)/C=C/c2ccc(O)cc2)ccc1O` [DEMETHOXYCURCUMIN], on Beta-secretase 1 [4], the pIC50 was 2.80. Also, the inhibition on Beta-secretase 1 [1] was 35%.

Take `O=C(/C=C(O)/C=C/c1ccc(O)cc1)/C=C/c1ccc(O)c(O)c1`: the inhibition at Beta-secretase 1 [1] is 18%.

Consider `O=C(/C=C(O)/C=C/c1cccc(O)c1)/C=C/c1cccc(O)c1`, for which the inhibition at Beta-secretase 1 [1] stood at 33%.

On to `COc1cc(CCC(=O)CC(O)CCc2ccc(O)c(OC)c2)ccc1O` (stereo unspecified), for which the inhibition on Beta-secretase 1 [2] was found to be 7%.

Consider `COc1ccc(/C=C/C(=O)/C=C(O)/C=C/c2ccc(OC)c(OC)c2)cc1OC`, for which, on Beta-secretase 1 [1], the inhibition came to 0%.

Regarding `COc1cc(/C=C/C(=O)/C(=C(O)/C=C/c2ccc(O)c(OC)c2)C(C)C)ccc1O`, at Beta-secretase 1 [1], the inhibition is 6%.

Consider `COCOc1ccc(/C=C/C(=O)/C=C(O)/C=C/c2ccc(OCOC)c(OC)c2)cc1OC`, for which the inhibition on Beta-secretase 1 [1] came out at 7%.

Consider `O=C(/C=C(O)/C=C/c1ccccc1)/C=C/c1ccc(O)c(O)c1`, for which the inhibition at Beta-secretase 1 [1] was 26%.

On to `COc1cc(/C=C/C(=O)/C=C(O)/C=C/c2ccc(Br)cc2)ccc1O`, for which, on Beta-secretase 1 [1], the inhibition amounted to 5%.

`O=C(/C=C(O)/C=C/c1ccc[nH]1)/C=C/c1ccc(O)c(O)c1`: the inhibition on Beta-secretase 1 [1] came to 30%.

Take `COCCOCOc1ccc(/C=C/C(=O)/C=C(O)/C=C/c2ccc(O)c(OC)c2)cc1OC`: the inhibition on Beta-secretase 1 [2] came to 17%.

`O=C(/C=C(O)/C=C/c1c[nH]c2ccccc12)/C=C/c1ccc(O)c(O)c1`: the pIC50 on Beta-secretase 1 [4] was 3.35. Also, the inhibition at Beta-secretase 1 [1] was determined as 71%.

Consider `COc1ccccc1/C=C/C(O)=C/C(=O)/C=C/c1ccc(O)c(O)c1`, for which, at Beta-secretase 1 [4], the pIC50 was 2.85. The inhibition on Beta-secretase 1 [1] stood at 47%.

Take `COc1cc(/C=C/C(O)=C/C(=O)/C=C/c2ccc(O[Si](C)(C)C(C)(C)C)c(OC)c2)ccc1O`: the inhibition on Beta-secretase 1 [2] worked out at 22%.

For `COc1ccc(/C=C/C(=O)/C(=C(O)/C=C/c2ccc(OC)c(OC)c2)C(C)C)cc1OC`, the inhibition on Beta-secretase 1 [1] was found to be 4%.
